Screening results as filed in PubChem BioAssay.
GSTO1 counter: inhibitors of recombinant GSTO1, primary screen, counter-screen for RBBP9 inhibitor project, biochemical, fluorescence polarization; Glutathione S-transferase omega-1 (Homo sapiens), P78417; activity-based probe fluorescence polarization; inhibition, % at 5.96 µM; 1.1% of 300,000 active;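 active = inhibition above the campaign mean inhibition plus 3 SD, cut at about 35% in these data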;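 note: 0% = GSTO1-1 with DMSO and 100% = wells lacking GSTO1-1 enzyme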
UCH37 inh: inhibitors of human UCH37 deubiquitinase, primary screen, biochemical, Ub-AMC cleavage, fluorescence. Ubiquitin carboxyl-terminal hydrolase isozyme L5 (Homo sapiens), Q9Y5K5. purified proteasome/UCH37. inhibition, % (concentration not given with the values). 0.33% of 330,000 active;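 active = mean inhibition over replicate wells above about 20%, limit read from the data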;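 note: 0% = compound-free wells with enzyme and 100% = wells lacking proteasome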
Target sequence (Q9Y5K5 whole entry, looked up): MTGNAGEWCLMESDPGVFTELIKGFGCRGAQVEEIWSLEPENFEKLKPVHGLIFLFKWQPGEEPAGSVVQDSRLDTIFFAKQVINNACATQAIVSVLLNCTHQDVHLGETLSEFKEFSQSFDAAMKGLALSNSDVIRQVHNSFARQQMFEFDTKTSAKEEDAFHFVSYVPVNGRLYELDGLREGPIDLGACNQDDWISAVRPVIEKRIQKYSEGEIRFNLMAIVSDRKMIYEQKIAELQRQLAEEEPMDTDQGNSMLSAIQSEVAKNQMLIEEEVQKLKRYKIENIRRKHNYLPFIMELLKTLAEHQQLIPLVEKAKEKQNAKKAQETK
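Test system – human UCH37 enzyme supplied as purified proteasome complex · Incubation – 30 min preincubation with enzyme, 25 min cleavage at room temperature · Detection – AMC fluorescence from Ub-AMC cleavage, excitation 355 nm, emission 460 nm · Benchmarks – no-proteasome wells (full inhibition) and compound-free wells (no inhibition)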
HKDC1 inhibitor: HKDC1 hexokinase inhibitors, primary screen, biochemical, fluorescence, uHTS | Q2TB90 | recombinant HKDC1, G6PDH/diaphorase resazurin coupled fluorescence | inhibition, % at 20 µM | 0.16% of 340,000 active | AID 493160, 2011;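 active = inhibition above about 35% when tested at 20 µM, limit read from the data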;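 note: plate controls were DMSO wells with enzyme for no effect and DMSO wells lacking enzyme for full effect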
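Material: recombinant HKDC1 hexokinase; Amount: HKDC1 at 5 µg/mL; Medium: Tris pH 8.0 buffer with MgCl2, Tween-20, BSA, BME; Schedule: 90 min reaction incubation at room temperature, dark; Technique: coupled resazurin fluorescence, excitation 525 nm, emission 613 nm.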
TDP2 absorb: human TDP2 enzyme inhibitors, primary screen, biochemical, epi absorbance, recombinant enzyme; inhibition, % at 12.8 µM; Tyrosyl-DNA phosphodiesterase 2 (Homo sapiens), O95551; T5PNP hydrolysis, p-nitrophenol absorbance 415 nm; 0.34% of 370,000 active;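 active = inhibition above the mean of all tested compounds plus 3 SD, set per campaign, cut at about 25% in these data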;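 note: 0% = DMSO with enzyme and 100% = buffer with substrate but no TDP2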
Target sequence (O95551 whole entry, looked up): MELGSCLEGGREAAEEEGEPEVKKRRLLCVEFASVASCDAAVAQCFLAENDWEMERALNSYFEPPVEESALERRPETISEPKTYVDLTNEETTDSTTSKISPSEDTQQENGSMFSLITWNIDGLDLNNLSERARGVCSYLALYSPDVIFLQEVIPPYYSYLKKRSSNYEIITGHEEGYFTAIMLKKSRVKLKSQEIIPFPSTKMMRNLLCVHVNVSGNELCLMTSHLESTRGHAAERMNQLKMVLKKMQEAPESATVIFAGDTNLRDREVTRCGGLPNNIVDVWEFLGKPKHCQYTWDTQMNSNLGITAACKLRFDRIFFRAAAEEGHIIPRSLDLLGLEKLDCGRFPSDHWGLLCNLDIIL
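Material: recombinant human TDP2; quantity: TDP2 enzyme at 120 nM final; medium: Tris-HCl pH 7.5 with MgCl2; compound: single concentration, 12.8 µM nominal, with 1% DMSO; incubation: 2 h enzyme incubation at 37 °C; signal: epi absorbance; measure: percent inhibition; benchmarks: high control without enzyme, low control DMSO plus TDP2; repeats: singlicate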
CTSL1 counter: Fasciola hepatica cathepsin L1 inhibitors, primary screen, counter-screen for PFM18AAP inhibitor project, biochemical, QFRET, fluorogenic peptide substrate; recombinant F. hepatica cathepsin L1, Z-Leu-Arg-MCA fluorescence; AID 1906, 2009; inhibition, % at 5.96 µM; 0.49% of 300,000 active;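 active = inhibition above the mean of all tested compounds plus 3 SD, set per screening campaign, cut at about 17% in these data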;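 note: 0% = plate median of test compound wells and 100% = 1 µM Z-Phe-Ala-diazomethylketone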
PAD4 inh: human PAD4 inhibitors, primary screen, biochemical, fluorescence polarization, 1536-well format; Protein-arginine deiminase type-4 (Homo sapiens), Q9UM07; recombinant PAD4, RCA probe fluorescence polarization; inhibition, % at 6.36 µM; 0.41% of 330,000 active;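 active = percent inhibition above a cutoff equal to the mean of all tested compounds plus 3 SD, cut at about 15% in these data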;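 note: 0% = PAD4 with RCA probe and DMSO and 100% = probe without PAD4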
GSTO1 inh conf: GSTO1 inhibitor hit confirmation, counter-screen for RBBP9 inhibitor project, biochemical, fluorescence polarization, triplicate | shares compounds with GSTO1 counter | inhibition, % at 5.96 µM | recombinant GSTO1, probe fluorescence polarization | 54% of 2,400 active;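 active = inhibition above the primary screen's cutoff, its mean inhibition plus 3 SD, cut at about 35% in these data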;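 note: loss of polarization as inhibitors block binding of rhodamine sulfonate ester activity probe; 0% = GSTO1 with DMSO and 100% = wells lacking GSTO1 enzyme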
* marks the source's active call; other numbers are inactive results; nt = not tested or not shown. Sampled rows, rich in hits. Any-hit rate of the full collection: about 1.6%.

SMILES	GSTO1 counter	UCH37 inh	HKDC1 inhibitor	TDP2 absorb	CTSL1 counter	PAD4 inh	GSTO1 inh conf
O=C(c1ccccc1)c1nn(-c2ccc(Cl)cc2)c(=O)cc1C(F)(F)F	76.1*	-6.9	22.6	3.2	2.3	2.1	78.5*
CCC(C=NNC(=O)C(=O)NN=CC(CC)CC)CC	nt	5.6	nt	nt	nt	nt	nt
CCc1cccc2c(C(=O)COC(=O)c3ccc([N+](=O)[O-])s3)c[nH]c12	52.7*	2.1	4.0	15.2	12.4	-17.4	26.5
Oc1ccccc1C=Nc1cccc2ccccc12	22.0	-29.3	8.0	-20.6	-2.6	-6.4	nt
CCC1=NNc2cccc3c(OC)ccc1c23	73.0*	-6.7	nt	nt	4.4	36.5*	26.6
COCCn1cnnc1SCC(=O)c1ccc(S(=O)(=O)N2CCCC2)cc1	60.8*	-2.2	-1.4	3.1	-4.2	-6.6	60.8*
CN(C)/C=C1/C(=O)N(c2ccc([N+](=O)[O-])cc2)N=C1c1ccccc1	-0.2	nt	nt	12.7	0.2	-17.2	nt
O=C(CC(=O)NN=Cc1ccccc1O)NCc1cccnc1	nt	-17.2	nt	nt	nt	nt	nt
COC(=O)c1cc(O)cc(OC)c1C(=O)c1c(O)cc(C)cc1O	-0.5	3.4	5.1	-3.8	-0.5	-1.4	nt
O=[N+]([O-])c1ccc(NN=C2CCCCC2c2ccccn2)c([N+](=O)[O-])c1 (centres undefined)	nt	7.4	nt	nt	nt	nt	nt
COc1cc2c(c(OC)c1OC)C(=O)CO2	nt	1.6	-6.0	-0.1	nt	nt	nt
COc1ccc(CC2=C(O)c3ccccc3C(=O)C2=O)cc1	11.8	7.7	12.5	7.3	-0.4	-3.7	nt
CC1=NN(c2ccc(C)cc2C)C(=O)C1C(c1ccccc1)C1C(=O)N(c2ccc(C)cc2C)N=C1C (centres undefined)	44.0*	0.1	0.0	nt	-7.7	12.9	9.2
COc1cc(/C=C2/C(=O)c3cccc([N+](=O)[O-])c3C2=O)c(Br)cc1O	47.1*	8.4	28.6	6.2	-3.0	-6.2	54.8*
NC1=C(Cl)C(=O)c2ccccc2C1=O	nt	nt	-15.5	18.8	nt	nt	nt
O=C1CC(NNc2nc3ccccc3s2)C(=O)N1c1ccccc1 (centres undefined)	10.7	-0.6	8.8	-1.5	-1.4	-2.0	nt
O=S(c1cc(Cl)cc(Cl)c1O)c1cc(Cl)cc(Cl)c1O	nt	nt	nt	-1.3	nt	nt	nt
CCCCOP(=O)(OCCCC)C1(NS(=O)(=O)c2ccccc2)C=CC(=O)c2ccccc21 (centres undefined)	50.2*	2.7	25.6	16.9	9.3	-21.4	17.6
Oc1ccc(-c2csc(Nc3cccc4ccccc34)n2)cc1O	61.5*	-9.2	13.2	-7.1	7.2	-20.8	5.0
C/C(CCc1ccc2c(c1)OCO2)=N\NC(=O)c1ccccc1	2.1	nt	-5.1	-9.2	-0.2	3.0	nt
CCOC(=O)C1=C(CC)OC(N)=C(C#N)C1c1ccc(OC)c(C)c1OC (centres undefined)	15.0	3.7	-1.8	10.2	2.8	2.4	nt
CN(C)CCN(C(=O)CCS(=O)(=O)c1ccccc1)c1nc2cc3c(cc2s1)OCO3	0.9	1.9	-5.8	14.5	1.8	5.1	nt
Oc1cccc(O)c1O	61.6*	nt	nt	nt	-4.0	-3.5	6.8
c1ccc2c3c([nH]c2c1)-c1[nH]ncc1CC3	74.1*	-14.1	-2.4	5.6	-0.2	6.6	10.9
Cc1cc([N+](=O)[O-])c2c(c1C)C1C=CCC1C(c1ccccn1)N2 (centres undefined)	52.1*	5.2	nt	nt	2.2	-1.2	10.2
SMILES	GSTO1 counter	UCH37 inh	HKDC1 inhibitor	TDP2 absorb	CTSL1 counter	PAD4 inh	GSTO1 inh conf
Cc1cccc(C)c1N(CC(=O)NN=Cc1cc(Br)c(C)o1)S(C)(=O)=O	nt	6.0	nt	nt	nt	nt	nt
Cc1c(C#N)c(NC(=O)CCl)n(Cc2ccccc2)c1C	86.0*	2.5	11.5	2.6	39.7*	0.3	90.8*
CCC(=O)c1ccc(-c2ccccc2)cc1	2.6	-5.0	-3.3	-8.5	0.5	0.6	nt
Cc1cc(C)n2c(=O)c3ccc(Cl)cc3nc2c1C#N	53.1*	-43.5	-19.9	-8.5	-0.8	-9.9	2.0
O=C(CCl)NNC(=O)c1c(O)c2ccccc2[nH]c1=O	88.7*	3.3	-1.9	-11.7	-3.1	1.3	96.9*
CCN(c1ccccc1)S(=O)(=O)c1cc(NC(=O)C2CC2)ccc1Cl	nt	2.7	-4.3	-1.5	nt	-6.0	nt
Cc1cccc(C)c1NC(=S)NCCc1ccc(O)c(O)c1	37.7*	-1.8	-2.9	-10.2	8.3	-1.3	6.9
COC1=CC(=O)C(O)=C(CCCCCCC/C=C/CCCCCCCC2=C(O)C(=O)C=C(OC)C2=O)C1=O	90.7*	nt	31.1	nt	-0.4	5.7	90.1*
Cc1cccc(CC2SC(=NN=Cc3ccco3)N(c3ccccc3)C2=O)c1 (centres undefined)	nt	4.4	nt	nt	nt	nt	nt
Cc1onc(-c2ccccc2)c1C(=O)NN=Cc1cn(C)c2ccccc12	nt	2.2	nt	nt	nt	nt	nt
CCOC(=O)Cc1csc(NC(=O)NC2(C(F)(F)F)Oc3ccc(Cl)cc3O2)n1 (centres undefined)	45.4*	1.6	-6.6	-1.8	-3.2	1.6	4.2
CN(C)CCCNC(=S)N=c1sccn1Cc1ccccc1Cl	nt	7.2	nt	nt	nt	nt	nt
O=C(CN(C(=O)CCC(=O)Nc1ccccn1)c1cccc(F)c1)NCc1ccc2c(c1)OCO2	3.3	1.3	-2.7	12.0	-0.8	-2.9	nt
CCCCOCCCNS(=O)(=O)c1ccccc1	5.1	1.4	-7.1	6.7	-0.3	1.2	nt
Cc1cccc[n+]1C1C(c2ccc([N+](=O)[O-])cc2)C(C#N)=C(C(=C=[N-])C#N)NC1(O)C1CC1 (centres undefined)	40.5*	5.3	6.4	9.3	1.0	9.0	47.6*
COCc1nc2ccccc2n1CCc1ccccc1	39.5*	2.9	-4.4	-3.8	-0.5	-3.0	5.3
CC(=O)NN=Cc1cccc(OC/C=C/c2ccccc2)c1	nt	-0.9	nt	nt	nt	nt	nt
CCOc1cc(/C=C2\C(=O)N(CCc3ccc(OC)c(OC)c3)C(C)=C2C(=O)OC)ccc1O	43.3*	7.2	11.6	11.6	-2.9	-11.5	-1.6
COc1ccc(CCNC(=O)c2noc(C(C)C)c2[N+](=O)[O-])cc1OC	38.8*	1.0	-6.8	-2.4	-6.6	0.1	30.4
